Blank lines part the entries; values can stand above or below the compound they belong to. Active and inactive are the calls of the source. The rule behind the calls is not given here.
Key:
[1] = Half life in human plasma by […] analysis
Toll-like receptor 7 = target: T1, Toll-like receptor 7 (Homo sapiens, UniProt Q9NYK1); assay: Agonist activity at human TLR7 expressed in HEK293 cells coexpressing pNiFty2-SEAP reporter by reporter gene assay; type: functional, cell-based
T1 sequence (Q9NYK1 whole entry): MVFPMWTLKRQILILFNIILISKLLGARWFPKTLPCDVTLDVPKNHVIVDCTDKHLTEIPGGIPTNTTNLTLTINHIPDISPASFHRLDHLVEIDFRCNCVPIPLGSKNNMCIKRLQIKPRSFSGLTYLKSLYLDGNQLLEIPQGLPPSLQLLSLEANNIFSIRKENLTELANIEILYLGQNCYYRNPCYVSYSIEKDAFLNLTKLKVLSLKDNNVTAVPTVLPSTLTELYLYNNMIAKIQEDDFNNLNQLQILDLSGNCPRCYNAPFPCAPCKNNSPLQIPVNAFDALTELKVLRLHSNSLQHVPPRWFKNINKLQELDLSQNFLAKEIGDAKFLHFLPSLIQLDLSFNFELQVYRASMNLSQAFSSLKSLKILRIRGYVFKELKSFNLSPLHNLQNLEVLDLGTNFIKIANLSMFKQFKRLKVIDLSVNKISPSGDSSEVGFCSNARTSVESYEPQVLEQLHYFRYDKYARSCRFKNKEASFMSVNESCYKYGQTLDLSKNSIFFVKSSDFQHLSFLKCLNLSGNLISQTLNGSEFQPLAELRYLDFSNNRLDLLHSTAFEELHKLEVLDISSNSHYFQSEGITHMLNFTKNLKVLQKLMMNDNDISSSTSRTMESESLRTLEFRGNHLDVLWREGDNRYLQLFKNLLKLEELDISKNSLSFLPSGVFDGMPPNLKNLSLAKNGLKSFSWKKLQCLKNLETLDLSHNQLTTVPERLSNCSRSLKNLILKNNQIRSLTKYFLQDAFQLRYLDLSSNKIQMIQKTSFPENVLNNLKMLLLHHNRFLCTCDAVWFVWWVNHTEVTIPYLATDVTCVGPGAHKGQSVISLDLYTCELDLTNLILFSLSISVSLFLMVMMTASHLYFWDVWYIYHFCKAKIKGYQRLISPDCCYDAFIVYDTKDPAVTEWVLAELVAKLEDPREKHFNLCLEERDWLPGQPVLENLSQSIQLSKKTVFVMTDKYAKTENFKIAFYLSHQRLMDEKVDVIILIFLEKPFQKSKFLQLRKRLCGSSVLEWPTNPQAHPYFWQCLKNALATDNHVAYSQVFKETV
Procedure, shortened: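 HEK293 cells stably transfected with human TLR7 and an NF-kB-driven SEAP reporter; agonist activity read as reporter output and expressed as EC50.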

[2] = Half life in rat plasma by […] analysis; type: ADME, cell-free
PBMC [3] = assay: Induction of type 1 IFN secretion in human PBMC at 1000 nM after 18 hrs by ELISA; type: cell-based; conditions: 1 µM
PBMC [4] = assay: Induction of type 1 IFN secretion in human PBMC at 30 nM after 18 hrs by ELISA; type: cell-based; conditions: 0.03 µM
PBMC [5] = assay: Induction of type 1 IFN secretion in human PBMC at 300 nM after 18 hrs by ELISA; type: cell-based; conditions: 0.3 µM
Toll-like receptor 8 = target: T2, Toll-like receptor 8 (Homo sapiens, UniProt Q9NR97); assay: Agonist activity at TLR8; type: functional
T2 sequence (Q9NR97 whole entry): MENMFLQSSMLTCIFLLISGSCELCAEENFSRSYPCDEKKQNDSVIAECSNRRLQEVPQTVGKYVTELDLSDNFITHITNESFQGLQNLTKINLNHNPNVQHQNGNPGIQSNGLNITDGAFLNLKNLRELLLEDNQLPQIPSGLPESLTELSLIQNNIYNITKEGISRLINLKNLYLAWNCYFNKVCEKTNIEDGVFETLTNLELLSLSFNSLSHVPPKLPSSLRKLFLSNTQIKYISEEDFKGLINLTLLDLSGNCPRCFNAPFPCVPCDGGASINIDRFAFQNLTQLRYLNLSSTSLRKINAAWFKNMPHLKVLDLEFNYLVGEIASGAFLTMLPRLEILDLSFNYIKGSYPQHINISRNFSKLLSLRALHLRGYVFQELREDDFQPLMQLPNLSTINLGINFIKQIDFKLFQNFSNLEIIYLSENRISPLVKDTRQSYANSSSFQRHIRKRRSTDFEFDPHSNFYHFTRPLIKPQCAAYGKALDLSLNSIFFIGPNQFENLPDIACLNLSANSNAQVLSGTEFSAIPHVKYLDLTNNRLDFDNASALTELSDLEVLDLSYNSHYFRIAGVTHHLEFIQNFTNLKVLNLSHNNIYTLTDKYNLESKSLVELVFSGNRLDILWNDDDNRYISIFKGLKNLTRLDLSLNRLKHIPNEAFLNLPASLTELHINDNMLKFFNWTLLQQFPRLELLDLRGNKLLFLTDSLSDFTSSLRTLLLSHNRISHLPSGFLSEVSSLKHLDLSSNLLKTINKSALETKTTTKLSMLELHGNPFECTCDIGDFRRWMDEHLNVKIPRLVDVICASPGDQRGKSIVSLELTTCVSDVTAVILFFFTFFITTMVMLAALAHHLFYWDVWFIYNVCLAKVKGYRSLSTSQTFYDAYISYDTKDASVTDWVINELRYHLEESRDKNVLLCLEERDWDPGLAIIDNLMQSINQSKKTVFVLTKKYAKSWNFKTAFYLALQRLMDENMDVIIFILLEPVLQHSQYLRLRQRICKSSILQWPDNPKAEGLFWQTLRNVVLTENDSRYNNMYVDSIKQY

PBMC [6] = assay: Induction of type 1 IFN secretion in human PBMC at 10 nM after 18 hrs by ELISA; type: cell-based; conditions: 0.01 µM
PBMC [7] = assay: Induction of type 1 IFN secretion in human PBMC at 100 nM after 18 hrs by ELISA; type: cell-based; conditions: 0.1 µM
PBMC [8] = assay: Induction of type 1 IFN secretion in human PBMC at 3 nM after 18 hrs by ELISA; type: cell-based; conditions: 0.003 µM
Rattus norvegicus [9] = assay: Antiinflammatory activity in ovalbumin and […] hydroxide adjuvant-sensitized intratracheally dosed Brown Norway rat assessed as inhibition of allergen-induced eosinophils influx administered 2 hrs before allergen challenge measured after 24 hrs; type: functional, organism-based
PBMC [10] = assay: Induction of type 1 IFN secretion in human PBMC at 10000 nM after 18 hrs by ELISA; type: cell-based; conditions: 10 µM
Procedure, shortened: (§1)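 Human peripheral blood mononuclear cells incubated with compound; IFN in culture supernatants quantified by human ELISA.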

PBMC [11] = assay: Induction of type 1 IFN secretion in human PBMC at 3000 nM after 18 hrs by ELISA; type: cell-based; conditions: 3 µM
Procedure, shortened: as §1

Rattus norvegicus [12] = assay: Induction of IFN secretion in Brown Norway rat plasma at up to 10 mg/kg, intratracheally measured after 2 to 24 hrs by CPE reduction assay; type: organism-based; set-up: dose 10 mg/kg, route endotracheal; conditions: in vivo, inhaled_or_intranasal
Rattus norvegicus [13] = assay: Antiinflammatory activity in ovalbumin and […] hydroxide adjuvant-sensitized Brown Norway rat assessed as inhibition of allergen-induced eosinophils influx at 1 mg/kg, intratracheally administered 2 hrs before allergen challenge measured after 24 hrs; type: functional, organism-based; set-up: dose 1 mg/kg
Rattus norvegicus [14] = assay: Induction of IFN secretion in Brown Norway rat plasma at 0.1 mg/kg, intratracheally measured after 2 to 24 hrs by CPE reduction assay; type: organism-based; set-up: dose 0.1 mg/kg, route endotracheal; conditions: in vivo, inhaled_or_intranasal

Structure (SMILES): CCCCOc1nc(N)c2[nH]c(=O)n(Cc3ccccc3C(=O)OC)c2n1
half-life [1]: > 98 min
EC50 (Toll-like receptor 7): 609 nM

Structure (SMILES): CCCCOc1nc(N)c2[nH]c(=O)n(Cc3cc(CC(=O)OC)ccc3OC)c2n1
half-life [1]: 98 min
EC50 (Toll-like receptor 7): 108 nM

Structure (SMILES): CCCCOc1nc(N)c2[nH]c(=O)n(Cc3ccccc3CC(=O)OC)c2n1
half-life [1]: > 98 min
EC50 (Toll-like receptor 7): 467 nM

Structure (SMILES): CCCCOc1nc(N)c2[nH]c(=O)n(Cc3cccc(CC(=O)O)c3)c2n1
Activity (PBMC [3]): < 1.25 nM
Activity (PBMC [4]): < 1.25 nM
Activity (PBMC [5]): < 1.25 nM
Activity (PBMC [7]): < 1.25 nM
Activity (PBMC [10]): 1.25 nM
Activity (PBMC [11]): 1.25 nM

Structure (SMILES): COCCOc1nc(N)c2[nH]c(=O)n(Cc3ccccc3)c2n1
EC50 (Toll-like receptor 7): 399 nM

Structure (SMILES): CCCCOc1nc(N)c2[nH]c(=O)n(Cc3cccc(CC(=O)OCC)c3)c2n1
half-life [1]: 9 min
EC50 (Toll-like receptor 7): 188 nM

Structure (SMILES): COCCOc1nc(N)c2[nH]c(=O)n(Cc3cccc(CC(=O)OC)c3)c2n1
half-life [1]: 1.4 min
EC50 (Toll-like receptor 7): 312 nM

Structure (SMILES): CCOCc1nc2c(N)nc3ccccc3c2n1CC(C)(C)O [RESIQUIMOD]
Activity (PBMC [3]): 7.75 nM
Activity (PBMC [4]): 1.25 nM
Activity (PBMC [5]): 7.26 nM
Activity (Rattus norvegicus [12]): Non-toxic
Activity (PBMC [6]): < 1.25 nM
Activity (Rattus norvegicus [13]): Active
Activity (Rattus norvegicus [14]): Toxic
Activity (PBMC [7]): 5.61 nM

The remaining compounds from weak to strong by EC50 (Toll-like receptor 7), led by results:

half-life [1]: > 98 min
EC50 (Toll-like receptor 7): 87.5 nM
Structure (SMILES): CCCCOc1nc(N)c2[nH]c(=O)n(Cc3cccc(CCC(=O)OC)c3)c2n1

half-life [1]: > 98 min
EC50 (Toll-like receptor 7): 75 nM
Structure (SMILES): CCCCOc1nc(N)c2[nH]c(=O)n(Cc3cccc(C(C)C(=O)OC)c3)c2n1 (stereo unspecified)

half-life [1]: > 98 min
EC50 (Toll-like receptor 7): 72.9 nM
Structure (SMILES): CCCCOc1nc(N)c2[nH]c(=O)n(Cc3ccc(C(=O)OC)cc3)c2n1

EC50 (Toll-like receptor 7): 63.7 nM
Structure (SMILES): CCCCOc1nc(N)c2nc(O)n(Cc3ccccc3)c2n1

half-life [1]: > 98 min
EC50 (Toll-like receptor 7): 51.5 nM
Structure (SMILES): CCCCOc1nc(N)c2[nH]c(=O)n(Cc3cccc(C(=O)OC)c3)c2n1

half-life [2]: < 0.04 min
half-life [1]: 2.6 min
EC50 (Toll-like receptor 7): 50.1 nM
Activity (PBMC [3]): 6.2 nM
Activity (PBMC [4]): 4.71 nM
Activity (PBMC [5]): 8.37 nM
EC50 (Toll-like receptor 8): > 10000 nM
Activity (PBMC [6]): 1.61 nM
Activity (PBMC [7]): 8.17 nM
Activity (PBMC [8]): < 1.25 nM
Structure (SMILES): CCCCOc1nc(N)c2[nH]c(=O)n(Cc3cccc(CC(=O)OC)c3)c2n1
Activity (Rattus norvegicus [9]): Dose-dependent effect

half-life [1]: 13.1 min
EC50 (Toll-like receptor 7): 25.7 nM
Structure (SMILES): CCCCOc1nc(N)c2[nH]c(=O)n(Cc3ccc(F)c(CC(=O)OC)c3)c2n1

half-life [1]: 21.9 min
EC50 (Toll-like receptor 7): 10.3 nM
Structure (SMILES): CCCCOc1nc(N)c2[nH]c(=O)n(Cc3ccc(CC(=O)OC)cc3)c2n1

half-life [1]: > 98 min
EC50 (Toll-like receptor 7): 8.1 nM
Structure (SMILES): CCCCOc1nc(N)c2[nH]c(=O)n(Cc3ccc(OC)c(CC(=O)OC)c3)c2n1

From ChEMBL document CHEMBL1156980, “Synthesis and biological evaluation of 8-oxoadenine derivatives as toll-like receptor 7 agonists introducing the antedrug concept” (J Med Chem, 2010)
